# Experimental data published in ChEMBL document CHEMBL1123863, “1-[[[5-(substituted phenyl)-2-oxazolyl]methylene]amino]-2,4- imidazolidinediones, a new class of skeletal muscle relaxants” (1987).
# Columns and labels:
# Mus musculus = test: Highest tolerated dose (p.o.) in mice.; assay type: functional
# Summary of the method: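 Mice dosed orally with suspensions in 0.5% methylcellulose 4000 at 50, 200, 400 and 800 mg/kg. Muscle relaxation scored over a 2.0-h observation period on a 0 (none) to 4 (severe) scale. Acute toxicity followed for 72 h after dosing; highest tolerated oral dose given in mg/kg.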
# Rattus norvegicus = test: Inhibition of gastrocnemius twitch tension after a cumulative dose of 36.6 mg/kg iv in rats.; assay type: functional; details: for inhibition in vivo at 36.6 mg/kg: Rattus norvegicus, Gastrocnemius, iv
# Summary of the method: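 Pithed rat gastrocnemius preparation: adult male Charles River rats (385–400 g), ether anesthesia, tracheotomy, pithed, artificially respired, bilaterally vagotomized. Tubocurarine chloride 0.075 mg/kg iv given for neuromuscular blockade, isolating direct muscle action. Compounds in tetrahydro-2-furanmethanol or DMSO, given iv as sequential 0.83, 2.5, 8.3, 25 mg/kg doses. Percent twitch tension inhibition read after the cumulative dose.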
SMILES,HTD (Mus musculus) [mg/kg],Inhibition (Rattus norvegicus) [%],inhibition in vivo at 36.6 mg/kg (Rattus norvegicus) [%]
COc1ccc(-c2cnc(/C=N/N3CC(=O)NC3=O)o2)cc1,>800,-47,
O=C1CN(/N=C/c2ncc(-c3ccc(Br)cc3)o2)C(=O)N1 [AZUMOLENE],>800,-82,
O=C1CN(/N=C/c2ncc(-c3ccc(Cl)c(Cl)c3)o2)C(=O)[N-]1.[Na+],>800,-71,
O=C1CN(/N=C/c2ncc(-c3cccc(C(F)(F)F)c3)o2)C(=O)N1,400,-56,
O=C1CN(/N=C/c2ncc(-c3ccc(Cl)c(Cl)c3)o2)C(=O)N1,>800,-82,
O=C1CN(/N=C/c2ncc(-c3ccc(F)cc3)o2)C(=O)N1,>800,-70,
O=C1CN(/N=C/c2ncc(-c3ccc([N+](=O)[O-])cc3)o2)C(=O)N1,>800,-86,
O=C1CN(/N=C/c2ncc(-c3ccc([N+](=O)[O-])cc3)o2)C(=O)[N-]1.[Na+],>800,-84,
O=C1CN(/N=C/c2ncc(-c3cccc(Cl)c3)o2)C(=O)[N-]1.[Na+],400,,-42
COc1ccc(-c2cnc(/C=N/N3CC(=O)[N-]C3=O)o2)cc1.[Na+],>800,-58,
Cc1ccc(-c2cnc(/C=N/N3CC(=O)NC3=O)o2)cc1,>800,-65,
O=C1CN(/N=C/c2ncc(-c3ccccc3)o2)C(=O)N1,>800,-41,
O=C1CN(/N=C/c2ncc(-c3ccc(Cl)cc3)o2)C(=O)N1,>800,-80,
Cc1ccc(-c2cnc(/C=N/N3CC(=O)[N-]C3=O)o2)cc1.[Na+],>800,-62,
O=C1CN(/N=C/c2ncc(-c3cccc(C(F)(F)F)c3)o2)C(=O)[N-]1.[Na+],50,-69,
O=C1CN(/N=C/c2ncc(-c3ccc(F)cc3)o2)C(=O)[N-]1.[Na+],400,-75,
O=C1CN(/N=C/c2ccc(-c3ccc([N+](=O)[O-])cc3)o2)C(=O)[N-]1.[Na+] [DANTROLENE SODIUM],>400,,-80
O=C1CN(/N=C/c2ncc(-c3ccc(Cl)cc3)o2)C(=O)[N-]1.[Na+],400,-81,
O=C1CN(/N=C/c2ncc(-c3ccc(Br)cc3)o2)C(=O)[N-]1.[Na+] [AZUMOLENE SODIUM],400,-83,
O=C1CN(/N=C/c2ncc(-c3ccccc3[N+](=O)[O-])o2)C(=O)N1,>800,,0
O=C1CN(/N=C/c2ncc(-c3ccccc3)o2)C(=O)[N-]1.[Na+],200,-49,
